From ChEMBL document CHEMBL3864175, “Sulfonamides as Selective NaV1.7 Inhibitors: Optimizing Potency and Pharmacokinetics to Enable in Vivo Target Engagement” (ACS Med Chem Lett, 2016)

Tests used:
[1] = Fraction unbound in rat plasma at 5 uM measured after 45 mins by LC-MS/MS analysis; format: ADME, cell-free
[2] = Total plasma concentration in histamine induced C57BL/6 mouse model of scratching at 20 mg/kg, po pretreated for 120 mins followed by histamine-challenge measured after 30 mins; format: ADME, organism-based
How it was run: (§1)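 Male C57BL/6 mice dosed orally 120 min before intradermal histamine. Scratching bouts counted over 30 min and compared with vehicle by one-way ANOVA with Dunnett's test. Total and unbound plasma levels taken 30 min after histamine.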

[3] = Ratio of drug level in brain to plasma in C57BL/6 mouse; format: ADME; conditions: read-out: BPR
[4] = Fraction unbound in dog plasma at 5 uM by LC-MS/MS analysis; format: ADME, cell-free, Canis lupus familiaris
[5] = Drug excretion in bile duct cannulated Sprague-Dawley rat urine assessed as parent compound at 1 mg/kg, iv administered through catheter measured up to 24 hrs by LC-MS/MS analysis; format: ADME, organism-based; conditions: read-out: Drug excretion
[6] = target: Sodium channel protein type 8 subunit alpha (Homo sapiens, UniProt Q9UQD0); test: Inhibition of 20% inactivated human Nav1.6 expressed in HEK293 cells assessed as inhibition of peak inward current by whole cell patch clamp method; format: cell-based
[7] = Half life in dog at 0.5 mg/kg, iv by LC-MS/MS analysis; format: ADME, organism-based, Canis lupus familiaris; conditions: in vivo
How it was run: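 Dogs dosed intravenously at 0.5 mg/kg in 30% HPBCD/70% water, brought to pH 10 with KOH.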

[8] = Total plasma concentration in histamine induced C57BL/6 mouse model of scratching at 60 mg/kg, po pretreated for 120 mins followed by histamine-challenge measured after 30 mins; format: ADME, organism-based; how it was run: as §1
[9] = target: Sodium channel protein type 1 subunit alpha (Homo sapiens, UniProt P35498); test: Inhibition of 20% inactivated human Nav1.1 expressed in HEK293 cells assessed as inhibition of peak inward current by whole cell patch clamp method; format: cell-based
[10] = target: Sodium channel protein type 9 subunit alpha (Rattus norvegicus, UniProt O08562); test: Inhibition of 20% inactivated rat Nav1.7 expressed in HEK293T cells assessed as inhibition of sodium current measured for 3 to 5 mins by whole cell voltage clamp method; format: cell-based, HEK-293T
[11] = Unbound plasma concentration in histamine induced C57BL/6 mouse model of scratching at 5 mg/kg, po pretreated for 120 mins followed by histamine-challenge measured after 30 mins; format: ADME, organism-based; conditions: in vivo, 0.5 h; how it was run: as §1
[12] = target: Sodium channel protein type 9 subunit alpha (Homo sapiens, UniProt Q15858); test: Inhibition of 20% inactivated human Nav1.7 expressed in HEK293 cells assessed as inhibition of peak inward current by whole cell patch clamp method; format: cell-based
How it was run: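 Electrophysiological block was measured with cells depolarized to a voltage that gave 20% channel inactivation, as opposed to a fully non-inactivated (closed) holding condition.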

[13] = Dissociation constant, pKa of the compound at pH 1.7 to 11.2 by capillary electrophoresis method; format: physicochemical
How it was run: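 pKa values calculated from capillary electrophoresis data collected over pH 1.7 to 11.2.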

[14] = Total plasma concentration in histamine induced C57BL/6 mouse model of scratching at 5 mg/kg, po pretreated for 120 mins followed by histamine-challenge measured after 30 mins; format: ADME, organism-based; how it was run: as §1
[15] = Unbound clearance in rat at 0.5 mg/kg, iv by LC-MS/MS analysis; format: ADME, organism-based; conditions: in vivo
How it was run: (§2)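 Male rats, n = 2 per group, dosed intravenously at 0.5 mg/kg as a solution in 100% DMSO. Unbound clearance is derived from total clearance.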

[16] = Half life in rat at 0.5 mg/kg, iv by LC-MS/MS analysis; format: ADME, organism-based; conditions: in vivo; how it was run: as §2
[17] = Drug excretion in bile duct cannulated Sprague-Dawley rat bile assessed as parent compound at 1 mg/kg, iv administered through catheter measured up to 24 hrs by LC-MS/MS analysis; format: ADME, organism-based; conditions: read-out: Drug excretion
[18] = Apparent permeability in MDCK cells; format: ADME, cell-based, Canis lupus familiaris; conditions: dog
How it was run: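 Apparent permeability measured in parental MDCK cells.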

[19] = target: Sodium channel protein type 5 subunit alpha (Homo sapiens, UniProt Q14524); test: Inhibition of 20% inactivated human Nav1.5 expressed in HEK293 cells assessed as inhibition of peak inward current by whole cell patch clamp method; format: cell-based
Chain of Sodium channel protein type 5 subunit alpha (Q14524 whole entry): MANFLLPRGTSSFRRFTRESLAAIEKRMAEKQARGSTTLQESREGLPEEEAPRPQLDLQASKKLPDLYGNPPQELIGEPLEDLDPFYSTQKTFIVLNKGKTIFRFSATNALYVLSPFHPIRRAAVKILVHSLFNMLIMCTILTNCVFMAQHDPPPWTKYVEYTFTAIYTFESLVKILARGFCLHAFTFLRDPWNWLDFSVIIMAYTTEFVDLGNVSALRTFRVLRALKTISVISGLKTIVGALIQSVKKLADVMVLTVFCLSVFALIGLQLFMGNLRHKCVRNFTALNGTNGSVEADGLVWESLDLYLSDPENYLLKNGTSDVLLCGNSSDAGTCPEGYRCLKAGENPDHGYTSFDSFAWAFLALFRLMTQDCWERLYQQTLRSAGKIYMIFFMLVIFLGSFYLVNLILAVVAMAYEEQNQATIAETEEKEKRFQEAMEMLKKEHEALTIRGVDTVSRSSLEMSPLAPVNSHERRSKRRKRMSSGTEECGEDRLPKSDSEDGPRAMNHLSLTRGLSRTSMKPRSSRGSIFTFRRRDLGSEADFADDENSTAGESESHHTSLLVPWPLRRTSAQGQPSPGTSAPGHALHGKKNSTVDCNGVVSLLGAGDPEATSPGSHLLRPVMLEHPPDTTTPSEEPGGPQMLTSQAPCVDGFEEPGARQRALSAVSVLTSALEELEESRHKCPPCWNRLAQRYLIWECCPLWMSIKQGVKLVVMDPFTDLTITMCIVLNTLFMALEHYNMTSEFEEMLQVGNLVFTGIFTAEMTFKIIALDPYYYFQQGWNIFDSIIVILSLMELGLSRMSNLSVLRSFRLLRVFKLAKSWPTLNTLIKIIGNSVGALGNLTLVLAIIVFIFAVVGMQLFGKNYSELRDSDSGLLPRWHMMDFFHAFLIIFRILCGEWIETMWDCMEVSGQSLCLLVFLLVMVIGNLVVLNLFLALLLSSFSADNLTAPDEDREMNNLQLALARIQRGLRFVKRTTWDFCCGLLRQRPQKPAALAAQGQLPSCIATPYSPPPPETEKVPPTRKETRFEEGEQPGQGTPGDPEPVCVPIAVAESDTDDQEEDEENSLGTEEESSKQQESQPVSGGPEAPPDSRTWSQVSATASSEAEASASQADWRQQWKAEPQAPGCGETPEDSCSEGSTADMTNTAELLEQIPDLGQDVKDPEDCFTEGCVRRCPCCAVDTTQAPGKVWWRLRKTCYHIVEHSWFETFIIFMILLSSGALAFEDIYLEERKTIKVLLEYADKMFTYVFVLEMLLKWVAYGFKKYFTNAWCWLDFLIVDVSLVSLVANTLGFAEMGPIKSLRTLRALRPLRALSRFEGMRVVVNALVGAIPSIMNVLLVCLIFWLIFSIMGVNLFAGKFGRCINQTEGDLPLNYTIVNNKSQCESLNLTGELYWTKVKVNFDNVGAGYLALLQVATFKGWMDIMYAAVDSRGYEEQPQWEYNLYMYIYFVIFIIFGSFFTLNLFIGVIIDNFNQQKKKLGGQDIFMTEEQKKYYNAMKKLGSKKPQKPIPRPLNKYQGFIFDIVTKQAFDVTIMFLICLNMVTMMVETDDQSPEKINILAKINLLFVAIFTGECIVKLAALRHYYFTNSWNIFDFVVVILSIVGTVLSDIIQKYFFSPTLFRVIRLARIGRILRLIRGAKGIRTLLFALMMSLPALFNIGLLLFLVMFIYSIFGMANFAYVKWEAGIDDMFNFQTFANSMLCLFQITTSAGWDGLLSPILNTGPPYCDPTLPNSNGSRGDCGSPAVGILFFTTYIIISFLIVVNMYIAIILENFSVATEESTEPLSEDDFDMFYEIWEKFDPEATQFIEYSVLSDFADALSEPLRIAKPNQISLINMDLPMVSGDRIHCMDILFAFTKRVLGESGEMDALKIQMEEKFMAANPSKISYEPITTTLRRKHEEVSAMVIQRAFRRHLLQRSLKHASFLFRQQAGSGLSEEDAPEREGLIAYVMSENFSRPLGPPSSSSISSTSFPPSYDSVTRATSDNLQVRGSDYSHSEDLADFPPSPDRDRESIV

Chain of Sodium channel protein type 9 subunit alpha (Homo sapiens, UniProt Q15858) (Q15858 whole entry): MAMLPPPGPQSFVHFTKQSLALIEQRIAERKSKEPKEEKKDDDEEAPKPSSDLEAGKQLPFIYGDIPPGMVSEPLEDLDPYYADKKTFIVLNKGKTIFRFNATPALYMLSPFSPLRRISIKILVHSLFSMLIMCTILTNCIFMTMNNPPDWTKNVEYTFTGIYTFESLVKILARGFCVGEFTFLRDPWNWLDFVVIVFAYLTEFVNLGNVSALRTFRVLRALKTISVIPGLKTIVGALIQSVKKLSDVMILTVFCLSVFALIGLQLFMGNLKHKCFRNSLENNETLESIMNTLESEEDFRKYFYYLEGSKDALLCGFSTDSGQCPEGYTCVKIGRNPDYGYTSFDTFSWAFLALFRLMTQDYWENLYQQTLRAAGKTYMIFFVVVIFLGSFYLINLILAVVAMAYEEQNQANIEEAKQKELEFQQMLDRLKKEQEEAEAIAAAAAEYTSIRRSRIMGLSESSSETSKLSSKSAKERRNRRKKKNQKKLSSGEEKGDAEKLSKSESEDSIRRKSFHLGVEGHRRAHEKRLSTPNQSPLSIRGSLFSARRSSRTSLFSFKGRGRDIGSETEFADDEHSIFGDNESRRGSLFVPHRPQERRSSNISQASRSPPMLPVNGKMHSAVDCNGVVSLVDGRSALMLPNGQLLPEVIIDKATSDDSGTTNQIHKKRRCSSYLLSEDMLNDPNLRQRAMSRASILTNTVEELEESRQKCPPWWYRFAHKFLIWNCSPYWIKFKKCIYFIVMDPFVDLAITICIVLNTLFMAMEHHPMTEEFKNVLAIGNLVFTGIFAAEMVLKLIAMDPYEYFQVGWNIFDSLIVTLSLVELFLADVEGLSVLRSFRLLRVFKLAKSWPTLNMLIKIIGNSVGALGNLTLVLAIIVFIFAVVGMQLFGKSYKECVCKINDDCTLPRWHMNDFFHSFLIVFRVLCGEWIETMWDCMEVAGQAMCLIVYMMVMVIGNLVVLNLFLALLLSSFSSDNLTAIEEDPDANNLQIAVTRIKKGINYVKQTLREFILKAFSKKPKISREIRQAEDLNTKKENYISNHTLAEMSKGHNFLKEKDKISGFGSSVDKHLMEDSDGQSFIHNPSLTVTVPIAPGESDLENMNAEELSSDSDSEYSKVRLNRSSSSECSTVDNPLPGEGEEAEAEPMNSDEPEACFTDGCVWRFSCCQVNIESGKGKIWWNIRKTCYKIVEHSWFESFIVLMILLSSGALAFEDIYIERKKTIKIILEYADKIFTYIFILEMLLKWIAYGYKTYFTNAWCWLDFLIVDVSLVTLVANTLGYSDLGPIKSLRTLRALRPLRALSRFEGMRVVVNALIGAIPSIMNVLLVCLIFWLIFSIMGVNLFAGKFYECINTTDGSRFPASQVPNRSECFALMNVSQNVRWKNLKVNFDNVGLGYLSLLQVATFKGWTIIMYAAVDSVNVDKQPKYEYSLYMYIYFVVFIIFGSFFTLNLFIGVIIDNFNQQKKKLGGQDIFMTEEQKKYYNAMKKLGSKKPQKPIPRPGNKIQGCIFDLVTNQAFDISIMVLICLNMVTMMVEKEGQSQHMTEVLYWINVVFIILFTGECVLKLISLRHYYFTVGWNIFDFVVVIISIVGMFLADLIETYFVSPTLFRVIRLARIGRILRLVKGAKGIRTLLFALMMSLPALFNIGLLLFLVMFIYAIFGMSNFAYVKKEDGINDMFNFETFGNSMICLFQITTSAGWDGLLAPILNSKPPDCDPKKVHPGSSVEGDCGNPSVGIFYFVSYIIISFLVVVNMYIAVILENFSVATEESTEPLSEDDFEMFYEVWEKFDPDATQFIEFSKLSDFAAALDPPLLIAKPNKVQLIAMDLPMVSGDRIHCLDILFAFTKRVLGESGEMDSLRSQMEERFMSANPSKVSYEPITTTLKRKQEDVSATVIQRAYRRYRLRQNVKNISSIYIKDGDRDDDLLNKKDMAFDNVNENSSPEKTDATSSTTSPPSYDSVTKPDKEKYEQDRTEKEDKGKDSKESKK

COc1cc(C(F)(F)F)ccc1-c1ncnc2cc(S(=O)(=O)Nc3nccs3)ccc12
fraction unbound at 0.75 h, 5 µM [1]: 0.016
concentration at 0.5 h [2]: 22 µM
Kp [3]: 0.008
fraction unbound at 5 µM [4]: 0.014
dose excreted at 24 h [5]: 0.02%
IC50 [6]: 3.7 µM
half-life [7]: 18 h
concentration at 0.5 h [8]: 150 µM
IC50 [9]: 7.3 µM
IC50 [10]: 3.5 µM
Cp(f) [11]: 0.11 µM
IC50 [12]: 0.14 µM
pKa [13]: 6.5
concentration at 0.5 h [14]: 3.1 µM
CL free [15]: 567 mL/min/kg
half-life [16]: 1.9 h
dose excreted at 24 h [17]: 4.7%
Papp [18]: 31 ×10⁻⁶ cm/s
IC50 [19]: 16 µM
